Measurements as given in ChEMBL document CHEMBL6096655, “Discovery of a novel, selective CK2 inhibitor class with an unusual basic scaffold” (Eur J Med Chem, 2025).

Assays:
[1] = biological target: Casein kinase I isoform gamma-1 (Homo sapiens) (UniProt Q9HCP0); test: Inhibition of human recombinant GST tagged CSNK1G1 expressed in insect cells at 2 uM by Eurofins kinase assay relative to control
[2] = biological target: Mitogen-activated protein kinase 1 (Homo sapiens) (UniProt P28482); test: Inhibition of human MAPK1 at 2 uM by Eurofins kinase assay relative to control
[3] = biological target: Serine/threonine-protein kinase haspin (Homo sapiens) (UniProt Q8TF76); test: Inhibition of human recombinant GSG2 at 2 uM by Eurofins kinase assay relative to control
[4] = biological target: Homeodomain-interacting protein kinase 2 (Homo sapiens) (UniProt Q9H2X6); test: Inhibition of human recombinant HIPK2 at 2 uM by Eurofins kinase assay relative to control
[5] = biological target: Mitogen-activated protein kinase 12 (Homo sapiens) (UniProt P53778); test: Inhibition of human recombinant MAPK12 at 2 uM by Eurofins kinase assay relative to control
Chain of Mitogen-activated protein kinase 12 (Homo sapiens) (P53778 whole entry): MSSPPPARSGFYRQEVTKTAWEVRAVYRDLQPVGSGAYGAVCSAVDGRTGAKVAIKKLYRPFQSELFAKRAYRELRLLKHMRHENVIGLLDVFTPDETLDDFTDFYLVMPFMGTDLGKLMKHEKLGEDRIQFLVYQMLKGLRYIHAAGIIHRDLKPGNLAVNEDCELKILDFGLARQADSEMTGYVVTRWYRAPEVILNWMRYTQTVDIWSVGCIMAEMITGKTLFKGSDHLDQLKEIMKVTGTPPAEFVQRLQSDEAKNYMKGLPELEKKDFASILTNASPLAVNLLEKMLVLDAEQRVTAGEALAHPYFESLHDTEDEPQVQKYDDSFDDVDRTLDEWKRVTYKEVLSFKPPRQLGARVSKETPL

[6] = Upregulation of PARP cleavage in human U-937 cells by measuring signal 2 at 15 uM measured after 48 hrs by immunoblot analysis; format: functional
Summary of the method: (§1)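 U937 lymphoma cells grown in RPMI with 2 mM L-glutamine, 1 % pen/strep and 10 % FCS; exposed to compound or DMSO solvent control for 48 h. Total cellular proteins harvested and immunoblotted with an antibody against phosphorylated CK2-substrate motifs and for PARP. Read-out is the densitometric ratio of cleaved to uncleaved PARP signal. Representative of two independent experiments.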

[7] = Upregulation of PARP cleavage in human U-937 cells by measuring signal 1 at 30 uM measured after 48 hrs by immunoblot analysis; format: functional
Summary of the method: (§2)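 U937 cells exposed to compound or DMSO for 48 h, then lysed in Laemmli buffer. Lysates were run on 8–16% gradient SDS-PAGE, semi-dry blotted to PVDF and probed for PARP. Detection used IR-fluorescent secondary antibodies. The cleaved/uncleaved PARP signal ratio was obtained by densitometry. Results are representative of two independent experiments.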

[8] = biological target: Serine/threonine-protein kinase D1 (Homo sapiens) (UniProt Q15139); test: Inhibition of human recombinant PRKD1 at 2 uM by Eurofins kinase assay relative to control
Chain of Serine/threonine-protein kinase D1 (Homo sapiens) (Q15139 whole entry): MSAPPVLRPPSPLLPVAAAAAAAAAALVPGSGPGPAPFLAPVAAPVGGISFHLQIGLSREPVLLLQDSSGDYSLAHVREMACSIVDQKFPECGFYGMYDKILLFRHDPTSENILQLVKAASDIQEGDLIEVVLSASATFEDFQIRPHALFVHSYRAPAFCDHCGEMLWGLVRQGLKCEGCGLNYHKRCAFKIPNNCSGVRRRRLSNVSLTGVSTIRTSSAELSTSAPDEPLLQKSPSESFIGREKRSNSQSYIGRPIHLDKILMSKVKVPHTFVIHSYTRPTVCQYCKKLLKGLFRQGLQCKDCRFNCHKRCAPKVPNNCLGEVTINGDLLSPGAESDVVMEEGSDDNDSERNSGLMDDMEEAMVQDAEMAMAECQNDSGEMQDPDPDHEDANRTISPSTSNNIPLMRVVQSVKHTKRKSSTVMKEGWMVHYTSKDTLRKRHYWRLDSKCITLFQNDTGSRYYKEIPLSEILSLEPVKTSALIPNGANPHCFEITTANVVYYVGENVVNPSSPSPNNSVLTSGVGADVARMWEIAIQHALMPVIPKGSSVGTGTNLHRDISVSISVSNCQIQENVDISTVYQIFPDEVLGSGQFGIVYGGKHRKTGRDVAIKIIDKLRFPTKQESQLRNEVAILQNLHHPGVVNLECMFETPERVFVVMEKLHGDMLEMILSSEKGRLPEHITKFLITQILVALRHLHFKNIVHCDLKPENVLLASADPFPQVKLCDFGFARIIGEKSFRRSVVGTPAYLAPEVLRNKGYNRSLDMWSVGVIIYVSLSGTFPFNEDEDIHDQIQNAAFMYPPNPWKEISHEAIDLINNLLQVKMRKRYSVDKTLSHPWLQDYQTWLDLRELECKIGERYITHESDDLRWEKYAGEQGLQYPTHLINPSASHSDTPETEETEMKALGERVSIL

[9] = biological target: Homeodomain-interacting protein kinase 3 (Homo sapiens) (UniProt Q9H422); test: Inhibition of human recombinant HIPK3 at 2 uM by Eurofins kinase assay relative to control
Chain of Homeodomain-interacting protein kinase 3 (Homo sapiens) (Q9H422 whole entry, looked up): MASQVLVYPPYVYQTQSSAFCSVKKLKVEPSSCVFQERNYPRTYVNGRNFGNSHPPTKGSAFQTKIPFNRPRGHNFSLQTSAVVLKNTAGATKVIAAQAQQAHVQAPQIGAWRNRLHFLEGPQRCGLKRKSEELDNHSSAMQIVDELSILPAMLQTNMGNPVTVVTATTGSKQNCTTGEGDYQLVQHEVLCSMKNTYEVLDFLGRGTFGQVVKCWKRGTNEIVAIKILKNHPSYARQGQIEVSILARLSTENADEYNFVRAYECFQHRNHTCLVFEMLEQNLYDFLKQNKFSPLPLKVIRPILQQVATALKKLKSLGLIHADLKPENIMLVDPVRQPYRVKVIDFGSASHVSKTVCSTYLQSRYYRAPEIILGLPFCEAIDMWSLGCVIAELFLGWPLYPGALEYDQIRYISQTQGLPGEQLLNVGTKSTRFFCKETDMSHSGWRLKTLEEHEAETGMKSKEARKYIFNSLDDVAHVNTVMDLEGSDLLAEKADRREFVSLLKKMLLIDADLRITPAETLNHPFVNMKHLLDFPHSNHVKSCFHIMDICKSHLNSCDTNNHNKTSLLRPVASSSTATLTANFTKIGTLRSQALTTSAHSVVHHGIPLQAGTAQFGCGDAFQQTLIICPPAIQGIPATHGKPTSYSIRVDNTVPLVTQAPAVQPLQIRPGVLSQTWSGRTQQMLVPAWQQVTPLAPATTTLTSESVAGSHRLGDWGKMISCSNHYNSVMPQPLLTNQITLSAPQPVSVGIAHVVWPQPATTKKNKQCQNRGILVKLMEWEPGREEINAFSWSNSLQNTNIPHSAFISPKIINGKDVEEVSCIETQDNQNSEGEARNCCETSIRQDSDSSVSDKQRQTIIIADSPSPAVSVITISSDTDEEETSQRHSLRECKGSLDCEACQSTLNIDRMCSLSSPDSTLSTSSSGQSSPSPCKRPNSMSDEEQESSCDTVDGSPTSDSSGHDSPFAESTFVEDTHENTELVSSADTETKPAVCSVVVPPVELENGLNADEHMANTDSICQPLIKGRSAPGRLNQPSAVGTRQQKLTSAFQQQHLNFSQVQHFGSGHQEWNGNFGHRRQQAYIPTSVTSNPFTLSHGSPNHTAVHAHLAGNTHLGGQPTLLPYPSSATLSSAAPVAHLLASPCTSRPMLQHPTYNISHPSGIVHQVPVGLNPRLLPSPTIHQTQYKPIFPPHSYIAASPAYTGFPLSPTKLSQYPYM

[10] = biological target: Eukaryotic translation initiation factor 2 subunit 2 (Homo sapiens) (UniProt P20042); test: Inhibition of eIF2beta phosphorylation in human 786-O cells at 8 uM measured after 48 hrs by immunoblot analysis relative to control
Chain of Eukaryotic translation initiation factor 2 subunit 2 (Homo sapiens) (P20042 whole entry, the tested form may be a part): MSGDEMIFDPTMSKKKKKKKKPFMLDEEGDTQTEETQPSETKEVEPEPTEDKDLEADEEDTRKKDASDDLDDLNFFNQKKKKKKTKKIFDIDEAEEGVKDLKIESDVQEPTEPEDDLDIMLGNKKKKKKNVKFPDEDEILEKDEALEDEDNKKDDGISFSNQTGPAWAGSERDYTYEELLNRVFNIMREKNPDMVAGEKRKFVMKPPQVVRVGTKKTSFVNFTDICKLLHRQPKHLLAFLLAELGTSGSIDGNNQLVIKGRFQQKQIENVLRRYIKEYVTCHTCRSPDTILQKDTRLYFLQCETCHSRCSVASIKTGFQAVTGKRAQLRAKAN

[11] = biological target: PAS domain-containing serine/threonine-protein kinase (Homo sapiens) (UniProt Q96RG2); test: Inhibition of human recombinant PASK at 2 uM by Eurofins kinase assay relative to control
[12] = biological target: Signal transducer and activator of transcription 3 (Homo sapiens) (UniProt P40763); test: Inhibition of STAT3 phosphorylation in human 786-O cells at 8 uM measured after 48 hrs by immunoblot analysis relative to control
Chain of Signal transducer and activator of transcription 3 (Homo sapiens) (P40763 whole entry): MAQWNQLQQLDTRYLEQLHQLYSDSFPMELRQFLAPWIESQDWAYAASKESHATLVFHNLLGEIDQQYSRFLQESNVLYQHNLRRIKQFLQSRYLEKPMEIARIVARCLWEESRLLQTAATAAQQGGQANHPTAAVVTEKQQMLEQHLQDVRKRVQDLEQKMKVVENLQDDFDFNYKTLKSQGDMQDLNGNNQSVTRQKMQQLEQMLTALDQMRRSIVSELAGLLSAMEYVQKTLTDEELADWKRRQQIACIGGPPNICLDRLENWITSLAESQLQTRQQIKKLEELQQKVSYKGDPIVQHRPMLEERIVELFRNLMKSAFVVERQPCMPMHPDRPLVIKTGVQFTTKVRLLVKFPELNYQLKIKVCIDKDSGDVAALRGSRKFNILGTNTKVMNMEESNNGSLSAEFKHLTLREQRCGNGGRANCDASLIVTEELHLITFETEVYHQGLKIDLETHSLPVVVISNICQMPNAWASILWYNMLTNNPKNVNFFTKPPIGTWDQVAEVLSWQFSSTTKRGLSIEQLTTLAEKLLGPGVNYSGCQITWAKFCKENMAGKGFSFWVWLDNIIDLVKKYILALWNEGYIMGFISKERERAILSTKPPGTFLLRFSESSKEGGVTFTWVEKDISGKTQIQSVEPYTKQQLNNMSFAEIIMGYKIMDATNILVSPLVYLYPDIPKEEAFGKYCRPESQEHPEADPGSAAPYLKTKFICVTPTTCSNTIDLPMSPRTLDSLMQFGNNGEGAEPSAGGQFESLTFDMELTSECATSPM

[13] = biological target: Hepatocyte growth factor receptor (Homo sapiens) (UniProt P08581); test: Inhibition of human MET at 2 uM by Eurofins kinase assay relative to control
[14] = biological target: Mitogen-activated protein kinase 8 (Homo sapiens) (UniProt P45983); test: Inhibition of human recombinant MAPK8 at 2 uM by Eurofins kinase assay relative to control
[15] = Upregulation of PARP cleavage in human U-937 cells by measuring signal 2 at 5 uM measured after 48 hrs by immunoblot analysis; format: functional; summary of the method: as §1
[16] = biological target: Signal transducer and activator of transcription 3 (Homo sapiens) (UniProt P40763); test: Inhibition of STAT3 phosphorylation in human 786-O cells at 10 uM measured after 48 hrs by immunoblot analysis relative to control
[17] = Upregulation of PARP cleavage in human U-937 cells by measuring signal 1 at 15 uM measured after 48 hrs by immunoblot analysis; format: functional; summary of the method: as §2
[18] = biological target: Eukaryotic translation initiation factor 2 subunit 2 (Homo sapiens) (UniProt P20042); test: Inhibition of eIF2beta phosphorylation in human 786-O cells at 6 uM measured after 48 hrs by immunoblot analysis relative to control
[19] = tested on: Receptor-type tyrosine-protein kinase FLT3 (Homo sapiens), P36888 [D835Y]; test: Inhibition of human recombinant his tagged FLT3 D835Y expressed in insect cells at 2 uM by Eurofins kinase assay relative to control
[20] = tested on: Mast/stem cell growth factor receptor Kit (Homo sapiens), P10721 [D816H]; test: Inhibition of human recombinant GST/His tagged KIT D816H mutant expressed in insect cells at 2 uM by Eurofins kinase assay relative to control
[21] = Upregulation of PARP cleavage in human U-937 cells by measuring signal 2 at 10 uM measured after 48 hrs by immunoblot analysis; format: functional; summary of the method: as §2
[22] = Upregulation of PARP cleavage in human U-937 cells by measuring signal 1 at 10 uM measured after 48 hrs by immunoblot analysis; format: functional; summary of the method: as §2
[23] = organism: Homo sapiens; test: Inhibition of human recombinant His-tagged PIK3CA/PIK3R1 at 2 uM by Eurofins kinase assay relative to control
[24] = biological target: Serine/threonine-protein kinase Chk1 (Homo sapiens) (UniProt O14757); test: Inhibition of human recombinant CHK1 at 2 uM by Eurofins kinase assay relative to control
[25] = biological target: Serine/threonine-protein kinase TBK1 (Homo sapiens) (UniProt Q9UHD2); test: Inhibition of human TBK1 at 2 uM by Eurofins kinase assay relative to control
[26] = tested on: 786-0; test: Induction of cell death in human 786-0 cells assessed as cell viability measured after 11 hrs by CellCyteX live-cell microscopy analysis; format: functional, cell-based; conditions: dose 10-20 µM
Summary of the method: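 786-O cells seeded at 3×10³ per well and grown 24 h. Compound was then added in culture medium containing 125 nM Cytotox Green, at 0.2% (v/v) final DMSO, and kept at 37 °C in 5% CO₂. Green fluorescence images of dead cells were taken every 3 h by live-cell microscopy and normalized to the DMSO control. Results are representative of three independent measurements.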

[27] = biological target: Vascular endothelial growth factor receptor 3 (Homo sapiens) (UniProt P35916); test: Inhibition of human recombinant FLT4 at 2 uM by Eurofins kinase assay relative to control
Chain of Vascular endothelial growth factor receptor 3 (Homo sapiens) (P35916 whole entry): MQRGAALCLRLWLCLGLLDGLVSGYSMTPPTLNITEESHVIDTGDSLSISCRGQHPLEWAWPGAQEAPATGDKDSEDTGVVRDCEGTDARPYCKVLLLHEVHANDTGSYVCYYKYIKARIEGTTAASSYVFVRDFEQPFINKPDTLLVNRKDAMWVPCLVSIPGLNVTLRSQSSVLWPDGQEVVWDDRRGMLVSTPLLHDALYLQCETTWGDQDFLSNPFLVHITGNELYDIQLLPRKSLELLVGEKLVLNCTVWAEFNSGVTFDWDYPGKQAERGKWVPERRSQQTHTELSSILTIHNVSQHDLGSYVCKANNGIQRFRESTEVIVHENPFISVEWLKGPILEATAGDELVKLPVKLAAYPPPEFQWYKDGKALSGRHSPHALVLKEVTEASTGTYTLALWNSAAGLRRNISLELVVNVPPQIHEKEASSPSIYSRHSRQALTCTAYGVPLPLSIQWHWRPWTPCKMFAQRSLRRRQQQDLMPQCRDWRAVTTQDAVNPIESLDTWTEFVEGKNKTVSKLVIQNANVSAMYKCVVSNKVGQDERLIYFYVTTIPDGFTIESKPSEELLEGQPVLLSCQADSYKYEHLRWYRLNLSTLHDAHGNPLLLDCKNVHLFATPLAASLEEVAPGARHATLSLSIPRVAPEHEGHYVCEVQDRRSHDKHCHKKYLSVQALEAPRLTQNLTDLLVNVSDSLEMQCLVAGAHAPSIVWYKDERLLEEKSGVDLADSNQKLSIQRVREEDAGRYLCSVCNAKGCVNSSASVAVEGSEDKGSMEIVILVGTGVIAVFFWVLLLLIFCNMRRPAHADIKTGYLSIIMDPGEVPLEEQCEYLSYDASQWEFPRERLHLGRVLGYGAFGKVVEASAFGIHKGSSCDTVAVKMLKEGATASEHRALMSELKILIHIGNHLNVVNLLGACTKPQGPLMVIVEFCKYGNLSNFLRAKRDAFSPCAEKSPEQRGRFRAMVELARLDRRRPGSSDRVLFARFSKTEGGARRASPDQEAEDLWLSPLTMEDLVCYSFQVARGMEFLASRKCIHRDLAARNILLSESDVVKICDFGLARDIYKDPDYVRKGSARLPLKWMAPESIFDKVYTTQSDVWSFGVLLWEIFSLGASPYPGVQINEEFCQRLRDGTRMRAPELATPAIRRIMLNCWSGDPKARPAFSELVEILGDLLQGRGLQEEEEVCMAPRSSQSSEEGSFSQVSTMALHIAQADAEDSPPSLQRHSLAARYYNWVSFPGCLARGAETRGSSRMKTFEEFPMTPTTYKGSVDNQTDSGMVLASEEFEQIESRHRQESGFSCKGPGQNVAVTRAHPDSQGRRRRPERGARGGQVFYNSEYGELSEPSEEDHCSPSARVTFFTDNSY

[28] = biological target: Eukaryotic translation initiation factor 2 subunit 2 (Homo sapiens) (UniProt P20042); test: Inhibition of eIF2beta phosphorylation in human 786-O cells at 10 uM measured after 48 hrs by immunoblot analysis relative to control

inhibition [1]: 21%
inhibition [2]: 2%
inhibition [3]: 5%
inhibition [4]: 15%
inhibition [5]: 5%
inhibition [8]: 10%
inhibition [9]: 9%
inhibition [10]: 32%
inhibition [11]: 0%
inhibition [12]: 80%
inhibition [13]: 2%
inhibition [14]: 18%
inhibition [16]: 97%
inhibition [18]: 0%
inhibition [19]: 11%
inhibition [20]: 4%
inhibition [23]: 0%
inhibition [24]: 16%
inhibition [25]: 4%
inhibition [27]: 5%
inhibition [28]: 83%
Compound: Clc1ccc(N2CCN(c3ncnc4sc5c(c34)CCNC5)CC2)cc1.O=C(O)C(F)(F)F
Activity [6]: 72%
Activity [7]: 98%
Activity [15]: 17%
Activity [17]: 96%
Activity [21]: 38%
Activity [22]: 89%
Activity [26]: Dose-dependent-effect
